Data as given in ChEMBL document CHEMBL1681789, “New bichalcone analogs as NF-κB inhibitors and as cytotoxic agents inducing Fas/CD95-dependent apoptosis” (Bioorg Med Chem, 2011).
Calls of active or inactive are those of the source. The calls are words filed in the database; no cut-off is given here.

Key:
[1] = tested on: A549; assay: Cytotoxicity against human A549 cells after 3 days; assay type: functional; conditions: A549, 72 h
In short: (§1)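 Seeded at 1500–7500 cells/well; compounds added from DMSO-diluted stock. After 3 days, attached cells were fixed with cold 50% TCA, stained with 0.4% sulforhodamine B and read at 562 nm. EC50 is the concentration reducing growth by 50%, averaged over at least three independent determinations. Cells were grown in RPMI-1640 with […], 0.25% bicarbonate and 10% FBS.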

[2] = tested on: KB; assay: Cytotoxicity against human KB cells after 3 days; assay type: functional; conditions: 72 h; in short: as §1
[3] = tested on: BV-2; assay: Inhibition of NADPH oxidase mediated-ROS production in mouse BV2 cells; assay type: cell-based
In short: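 Compounds were incubated with 50 µg microglial cell homogenate for 20 min at 37 °C in the dark. Superoxide production was started with 200 µM NADPH, and chemiluminescence was followed for 30 min; the AUC represents ROS production. DPI served as positive control.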

[4] = tested on: DU-145; assay: Cytotoxicity against human DU145 cells after 3 days; assay type: functional; conditions: DU-145, 72 h; in short: as §1
[5] = Inhibition of Nitric oxide synthase activity in mouse BV2 cells assessed as LPS-induced NO production after 24 hrs by Griess reaction; assay type: cell-based; conditions: BV-2, 24 h
In short: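 Murine BV2 microglia were cultured in DMEM with 5% FBS and given 1–50 µM drug with 0.5 µg/mL LPS. Nitrite accumulated in the medium over 24 h was measured by Griess reagent. IC50 values are means ± SEM from 3–6 experiments on different days using different passages.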

[6] = tested on: HCT-8; assay: Cytotoxicity against human HCT8 cells after 3 days; assay type: functional; conditions: HCT-8, 72 h; in short: as §1
[7] = tested on: BV-2; assay: Reduction in iNOS protein expression in LPS-stimulated mouse BV2 cells at 1 uM by Western blotting
[8] = tested on: BV-2; assay: Inhibition of NF-kappaB nuclear translocation in LPS-stimulated mouse BV2 cells at 1 uM by Western blotting; assay type: cell-based
[9] = tested on: KB; assay: Cytotoxicity against human KB cells at 20 ug/ml after 3 days; assay type: functional, cell-based
[10] = tested on: HCT-8; assay: Cytotoxicity against human HCT8 cells at 20 ug/ml after 3 days; assay type: functional, cell-based
[11] = tested on: A549; assay: Cytotoxicity against human A549 cells at 20 ug/ml after 3 days; assay type: functional, cell-based
[12] = tested on: DU-145; assay: Cytotoxicity against human DU145 cells at 20 ug/ml after 3 days; assay type: functional, cell-based
[13] = tested on: HT-29; assay: Cytotoxicity against human HT-29 cells at 30 uM by MTT assay; assay type: functional, cell-based; conditions: TDE = time-dependent effect
In short: (§2)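 HT-29 cells in 96-well plates were exposed to 0–50 µM for 24 h, or to 30 µM for 12–72 h. MTT was then added for 4 h at 37 °C in the dark, and formazan was dissolved in DMSO and read at 570 nm. Viability is expressed as % of untreated OD, run in triplicate, mean±SD.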

[14] = tested on: HT-29; assay: Induction of apoptosis in human HT-29 cells assessed as increased expression of AIF protein by Western blotting; assay type: functional, cell-based
In short: (§3)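 Total or cytosolic extracts (30 µg protein) from treated HT-29 cells were run on SDS-PAGE and transferred to PVDF. Blots were probed for 12 h with monoclonal antibodies to the named protein, followed by an HRP secondary, and detected by ECL.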

[15] = tested on: HT-29; assay: Induction of apoptosis in human HT-29 cells assessed as decreased expression of pro-caspase-9 protein by Western blotting; assay type: functional, cell-based; in short: as §3
[16] = tested on: HT-29; assay: Induction of apoptosis in human HT-29 cells assessed as increased expression of cytosolic cytochrome C protein by Western blotting; assay type: functional, cell-based; in short: as §3
[17] = tested on: HT-29; assay: Induction of apoptosis in human HT-29 cells assessed as increased expression of Fas/CD95 protein by Western blotting; assay type: functional, cell-based; in short: as §3
[18] = tested on: HT-29; assay: Induction of apoptosis in human HT-29 cells assessed as decreased expression of pro-caspase-8 protein by Western blotting; assay type: functional, cell-based; in short: as §3
[19] = tested on: HT-29; assay: Induction of apoptosis in human HT-29 cells assessed as decreased expression of Bcl-2 protein by Western blotting; assay type: functional, cell-based; in short: as §3
[20] = tested on: HT-29; assay: Induction of apoptosis in human HT-29 cells assessed as caspase 3 activation at 30 uM for 24 hrs by MTT assay; assay type: functional, cell-based
[21] = tested on: HT-29; assay: Cytotoxicity against human HT-29 cells assessed as nuclear shrinkage and chromatin condensation at 50 uM for 24 hrs using DAPI staining by fluorescence microscopy relative to untreated cells; assay type: functional, cell-based
In short: (§4)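 HT-29 cells, kept in RPMI-1640 with FBS and penicillin/streptomycin, were treated for 24 or 48 h. They were fixed in 4% paraformaldehyde for 30 min and stained with 1 µg/mL DAPI for 30 min in the dark. Nuclear morphology was examined by fluorescence microscopy at ×200.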

[22] = tested on: HT-29; assay: Induction of apoptosis in human HT-29 cells at 30 uM for 24 hrs pretreated with caspase 8 inhibitor Z-IETD-FMK for 1 hr by MTT assay; assay type: functional, cell-based
In short: (§5)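 HT-29 cells were pretreated for 1 h with caspase-3, -8 or -9 inhibitor (dissolved in DMSO, diluted in medium), then given 30 µM for 24 h. Viability was read by MTT at 570 nm, in triplicate.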

[23] = tested on: HT-29; assay: Induction of apoptosis in human HT-29 cells assessed as caspase 9 activation at 30 uM for 24 hrs by MTT assay; assay type: functional, cell-based
[24] = tested on: HT-29; assay: Induction of apoptosis in human HT-29 cells at 30 uM for 24 hrs pretreated with caspase 3 inhibitor […] for 1 hr by MTT assay; assay type: functional, cell-based; in short: as §5
[25] = tested on: HT-29; assay: Induction of apoptosis in human HT-29 cells at 30 uM for 24 hrs pretreated with caspase 9 inhibitor Z-LEHD-FMK for 1 hr by MTT assay; assay type: functional, cell-based; in short: as §5
[26] = tested on: HT-29; assay: Induction of apoptosis in human HT-29 cells assessed as increased expression of Bax protein by Western blotting; assay type: functional, cell-based; in short: as §3
[27] = tested on: HT-29; assay: Cytotoxicity against human HT-29 cells assessed as nuclear shrinkage and chromatin condensation at 30 uM for 24 hrs using DAPI staining by fluorescence microscopy relative to untreated cells; assay type: functional, cell-based; in short: as §4
[28] = tested on: HT-29; assay: Induction of apoptosis in human HT-29 cells assessed as DNA fragmentation at 30 uM using TUNEL staining by flow cytometry; assay type: functional, cell-based
In short: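 HT-29 cells in 6-well plates were treated with 30 µM for 24 and 48 h and harvested. They were labeled with TdT enzyme at 37 °C for 1 h, then FITC anti-digoxigenin conjugate at 37 °C for 30 min in the dark. TUNEL-positive cells were counted by flow cytometry, in triplicate.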

[29] = tested on: HT-29; assay: Cytotoxicity against human HT-29 cells for 24 hrs by MTT assay; assay type: functional, cell-based; in short: as §2
[30] = tested on: HT-29; assay: Cytotoxicity against human HT-29 cells assessed as nuclear shrinkage and chromatin condensation at 30 uM for 48 hrs using DAPI staining by fluorescence microscopy relative to untreated cells; assay type: functional, cell-based; in short: as §4
[31] = tested on: HT-29; assay: Induction of apoptosis in human HT-29 cells assessed as increased expression of t-Bid protein by Western blotting; assay type: functional, cell-based; in short: as §3
[32] = tested on: HT-29; assay: Induction of apoptosis in human HT-29 cells assessed as increased expression of Endo G protein by Western blotting; assay type: functional, cell-based; in short: as §3
[33] = tested on: HT-29; assay: Induction of apoptosis in human HT-29 cells assessed as increased expression of Apaf-1 protein by Western blotting; assay type: functional, cell-based; in short: as §3
[34] = tested on: HT-29; assay: Induction of apoptosis in human HT-29 cells assessed as increased expression of FADD protein by Western blotting; assay type: functional, cell-based; in short: as §3
[35] = tested on: HT-29; assay: Cytotoxicity against human HT-29 cells assessed as nuclear shrinkage and chromatin condensation at 50 uM for 48 hrs using DAPI staining by fluorescence microscopy relative to untreated cells; assay type: functional, cell-based; in short: as §4
[36] = tested on: HT-29; assay: Induction of apoptosis in human HT-29 cells assessed as increased expression of caspase 3 protein by Western blotting; assay type: functional, cell-based; in short: as §3
[37] = tested on: HT-29; assay: Induction of apoptosis in human HT-29 cells assessed as caspase 8 activation at 30 uM for 24 hrs by MTT assay; assay type: functional, cell-based

COc1cc(C(=O)/C=C/c2ccccn2)cc(CN2CCN(c3ccc(C(=O)/C=C/c4ccccn4)cc3)CC2)c1O
GI50 [1]: 1 µM | GI50 [2]: 3.98 µM | inhibition [3]: inactive | GI50 [4]: 1.3 µM | IC50 [5]: 1600 nM | GI50 [6]: 0.7 µM

O=C(/C=C/c1cccnc1)c1ccc(N2CCN(Cc3cc(C(=O)/C=C/c4cccnc4)ccc3O)CC2)cc1
inhibition [7]: Active | GI50 [1]: 1.47 µM | GI50 [2]: 1.66 µM | inhibition [3]: inactive | GI50 [4]: 2.19 µM | IC50 [5]: 300 nM | GI50 [6]: 1.4 µM | inhibition [8]: Active

CC(=O)c1ccc(N2CCN(Cc3cc(C(=O)/C=C/c4cccn4C)ccc3O)CC2)cc1
GI50 [1]: 31.2 µM | GI50 [2]: 39.1 µM | inhibition [3]: inactive | GI50 [4]: > 45.1 µM | IC50 [5]: 1900 nM | GI50 [6]: > 45.1 µM

CC(=O)O[C@H]1C(=O)[C@@]2(C)[C@H]([C@H](OC(=O)c3ccccc3)[C@]3(O)C[C@H](OC(=O)[C@H](O)[C@@H](NC(=O)c4ccccc4)c4ccccc4)C(C)=C1C3(C)C)[C@]1(OC(C)=O)CO[C@@H]1C[C@@H]2O [PACLITAXEL]
GI50 [1]: 0.0076 µM | GI50 [2]: 0.00516 µM | GI50 [4]: 0.00523 µM | GI50 [6]: > 0.1 µM

O=C(/C=C/c1ccccn1)c1ccc(N2CCN(Cc3cc(C(=O)/C=C/c4ccccn4)ccc3O)CC2)cc1
GI50 [1]: 1.08 µM | GI50 [2]: 1.23 µM | inhibition [3]: inactive | GI50 [4]: 1.25 µM | IC50 [5]: 1400 nM | GI50 [6]: 1.26 µM

COc1ccc(/C=C/C(=O)c2ccc(N3CCN(Cc4cc(C(=O)/C=C/c5ccc(OC)cc5)ccc4O)CC3)cc2)cc1
inhibition [7]: Active | Activity [9]: inactive | Activity [10]: inactive | inhibition [3]: inactive | Activity [11]: inactive | IC50 [5]: 500 nM | Activity [12]: inactive | inhibition [8]: Active

CC(=O)c1ccc(N2CCN(Cc3cc(C(=O)/C=C/c4ccc[nH]4)ccc3O)CC2)cc1
GI50 [1]: 20.1 µM | GI50 [2]: 19 µM | inhibition [3]: inactive | GI50 [4]: 17.9 µM | IC50 [5]: 1700 nM | GI50 [6]: 24.7 µM

COc1cc(C(=O)/C=C/c2cccnc2)cc(CN2CCN(c3ccc(C(C)=O)cc3)CC2)c1O
Activity [13]: tde | Activity [14]: Active | Activity [15]: Active | Activity [16]: Active | Activity [17]: Active | GI50 [1]: 9.77 µM | Activity [18]: Active | GI50 [2]: 13.1 µM | Activity [19]: Active | Activity [20]: Active | Activity [21]: Active | Activity [22]: inactive | Activity [23]: Active | Activity [24]: inactive | inhibition [3]: inactive | Activity [25]: inactive | GI50 [4]: 9.98 µM | Activity [26]: Active | Activity [27]: Active | Activity [28]: Active | Activity [29]: Dose-dependent effect | Activity [30]: Active | Activity [31]: Active | Activity [32]: Active | Activity [33]: Active | Activity [34]: Active | IC50 [5]: 3500 nM | GI50 [6]: 11.2 µM | Activity [35]: Active | Activity [36]: Active | Activity [37]: Active

O=C(/C=C/c1cccs1)c1ccc(N2CCN(Cc3cc(C(=O)/C=C/c4cccs4)ccc3O)CC2)cc1
GI50 [1]: > 37 µM | GI50 [2]: > 37 µM | inhibition [3]: inactive | GI50 [4]: 29.2 µM | IC50 [5]: 1900 nM | GI50 [6]: > 37 µM

COc1cc(C(=O)/C=C/c2sccc2C)cc(CN2CCN(c3ccc(C(=O)/C=C/c4sccc4C)cc3)CC2)c1O
Activity [9]: inactive | Activity [10]: inactive | inhibition [3]: inactive | Activity [11]: inactive | IC50 [5]: 3100 nM | Activity [12]: inactive

COc1cc(C(=O)/C=C/c2ccccc2)cc(CN2CCN(c3ccc(C(=O)/C=C/c4ccccc4)cc3)CC2)c1O
GI50 [1]: > 35.8 µM | GI50 [2]: > 35.8 µM | inhibition [3]: inactive | GI50 [4]: > 35.8 µM | IC50 [5]: 2100 nM | GI50 [6]: 25.8 µM
